Assay [1] deals with T1, Inosine-5'-monophosphate dehydrogenase 1 (Homo sapiens, UniProt P20839). Kind of assay: Inhibitory activity against inosine monophosphate dehydrogenase IMPDH type I.
Target sequence in this assay (P20839 whole entry): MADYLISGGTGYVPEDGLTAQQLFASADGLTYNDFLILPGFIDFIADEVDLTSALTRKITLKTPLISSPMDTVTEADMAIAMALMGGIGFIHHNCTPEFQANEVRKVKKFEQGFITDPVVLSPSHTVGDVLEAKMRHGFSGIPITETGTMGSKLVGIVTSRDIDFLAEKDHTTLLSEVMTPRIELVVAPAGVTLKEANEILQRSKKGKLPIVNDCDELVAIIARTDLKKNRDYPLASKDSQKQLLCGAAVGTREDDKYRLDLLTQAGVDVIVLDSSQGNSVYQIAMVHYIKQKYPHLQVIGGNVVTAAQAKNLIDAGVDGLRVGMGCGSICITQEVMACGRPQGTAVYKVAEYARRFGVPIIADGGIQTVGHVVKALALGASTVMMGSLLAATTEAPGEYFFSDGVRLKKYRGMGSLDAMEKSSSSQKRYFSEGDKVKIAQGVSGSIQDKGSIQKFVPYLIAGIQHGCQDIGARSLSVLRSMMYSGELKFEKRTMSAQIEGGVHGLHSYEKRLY
Assay [2] deals with T2, Inosine-5'-monophosphate dehydrogenase 2 (Homo sapiens, UniProt P12268). Kind of assay: Inhibition of human inosine monophosphate dehydrogenase IMPDH II. The essentials:
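Human type II IMPDH expressed in and purified from E. coli, used at 40 nM. Buffer: 0.1 M Tris, 0.1 M KCl, 3 mM EDTA, pH 8.0, with 400 µM IMP and 2 mM DTT. Compounds were added from DMSO to a final 2.5% DMSO. NAD (400 µM final) started the reaction. After 2 h at 25°C, NADH was read at 340 nm. IC50 came from a four-parameter logistic fit.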

For another assay, the system named is CCRF-CEM. Kind of assay: Inhibitory activity against CEM cell proliferation. The class given is functional, cell-based. The settings on record: Homo sapiens.
Assay [3] deals with T1, Inosine-5'-monophosphate dehydrogenase 1. Kind of assay: Ratio of IC50(Type I) to IC50(Type II).
Target sequence in this assay (P20839 2-514 limits assumed): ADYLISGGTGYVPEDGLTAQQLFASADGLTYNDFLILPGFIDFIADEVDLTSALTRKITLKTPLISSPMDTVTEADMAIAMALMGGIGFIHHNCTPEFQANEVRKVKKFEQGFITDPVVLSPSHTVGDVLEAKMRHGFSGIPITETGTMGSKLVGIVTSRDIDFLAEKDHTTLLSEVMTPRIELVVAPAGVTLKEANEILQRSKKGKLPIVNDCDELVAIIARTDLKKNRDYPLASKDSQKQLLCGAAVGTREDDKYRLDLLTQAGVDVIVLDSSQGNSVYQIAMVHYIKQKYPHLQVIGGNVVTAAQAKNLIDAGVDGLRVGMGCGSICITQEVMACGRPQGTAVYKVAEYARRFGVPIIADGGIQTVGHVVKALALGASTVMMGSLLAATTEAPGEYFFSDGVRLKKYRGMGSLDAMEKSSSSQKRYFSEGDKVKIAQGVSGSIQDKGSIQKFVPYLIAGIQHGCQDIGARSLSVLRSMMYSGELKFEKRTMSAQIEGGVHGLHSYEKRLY
Assay [4] addresses T2, Inosine-5'-monophosphate dehydrogenase 2. Kind of assay: Inhibitory activity against IMPDH II with respect to IMP and NAD.

The results in this text go back to ChEMBL document CHEMBL1136568 (Bioorg Med Chem Lett, 2003).

Where only a bound is given, the exact number is not on record here.

A word on the IC50: it is the point on the concentration scale where inhibition reaches its midpoint. The low end stands for greater potency in that assay, the high end for weaker potency in that assay. As for `COc1c(C)c2c(c(O)c1C/C=C(\C)CCC(=O)O)C(=O)OC2` [MYCOPHENOLIC ACID], in assay [1], inhibition was half-maximal at 55 nM (IC50).
In the case of `COc1cc2nc(-c3ccncc3)cc(O)c2cc1-c1cnco1`, inhibition in assay [2] was half-maximal at 46 nM (IC50).
In turn, `COc1cc2nc(-c3cccc(O)c3)cc(O)c2cc1-c1cnco1` returned an IC50 in assay [2] of 18 nM.
In assay [2], `COc1cc2nc(-c3cccc(Br)c3)cc(O)c2cc1-c1cnco1` gave an IC50 of 22 nM.
In assay [2], `COc1cc2nc(C)cc(O)c2cc1-c1cnco1` gave an IC50 of 110 nM.
`COc1cc2nc(-c3ccccc3C)cc(O)c2cc1-c1cnco1`: half-maximal inhibition in assay [2] (IC50) required 65 nM.
In turn, `COc1cc2nc(-c3ccc(C(=O)O)cc3)cc(O)c2cc1-c1cnco1` showed an IC50 in assay [2] above 1000 nM.
Take `COc1cc2nc(-c3ccc(C)c(C)c3)cc(O)c2cc1-c1cnco1`: the IC50 in assay [1] is 83 nM; with CCRF-CEM, 410 nM; in assay [2], below 5 nM. In addition, the Ratio in assay [3] was above 17.
For `COc1cc2nc(-c3cc(C)ccc3C)cc(O)c2cc1-c1cnco1`, in assay [2], the IC50 was determined as 29 nM.
The Ki is a measure of affinity in units of concentration, obtained from inhibition or displacement. Consider `COc1cc2nc(-c3ccccc3)cc(O)c2cc1-c1cnco1`, for which the results for the IC50 (in assay [1]; with CCRF-CEM; in assay [2]) were 99 nM, 690 nM and 8 nM, respectively. For the same compound, in assay [3], the Ratio is 12. The compound further came in with a Ki in assay [4] of 7 nM.
For `COc1cc2nc(-c3ccsc3)cc(O)c2cc1-c1cnco1`, the IC50 in assay [1] came to 55 nM; with CCRF-CEM it was 340 nM; in assay [2] it was 9 nM. Moreover, in assay [3], the Ratio turned out to be 6.
Turning to `COc1cc2nc(-c3cccc(S(C)(=O)=O)c3)cc(O)c2cc1-c1cnco1`, the IC50 in assay [2] was found to be 160 nM.
On to `COc1cc2nc(-c3ccc(C)c(Br)c3)cc(O)c2cc1-c1cnco1`, for which, in assay [2], the IC50 was 19 nM.
On to `COc1cc2nc(-c3cccc(C)c3)cc(O)c2cc1-c1cnco1`, for which the IC50 was 150 nM in assay [1], 1100 nM in the assay on CCRF-CEM and 5 nM in assay [2]. Besides, the Ratio in assay [3] is 30.
Consider `COc1cc2nccc(O)c2cc1-c1cnco1`, for which the IC50 in assay [2] worked out at 300 nM.
Take `COc1cc(NC(=O)Nc2cccc(C)c2)ccc1-c1cnco1`: the IC50 was 55 nM in assay [1] and 320 nM in the assay on CCRF-CEM. The Ratio in assay [3] came to 2.9.
With `COc1cc2nc(-c3ccc(Br)cc3)cc(O)c2cc1-c1cnco1`, half-maximal inhibition in assay [2] (IC50) was put at 5 nM.
In the case of `COc1cc2nc(-c3ccoc3)cc(O)c2cc1-c1cnco1`, the IC50 in assay [2] turned out to be 32 nM.
As to `COc1cc2nc(-c3cccnc3)cc(O)c2cc1-c1cnco1`, inhibition in assay [2] was half-maximal at 70 nM (IC50).
The compound `COc1cc2nc(-c3ccccn3)cc(O)c2cc1-c1cnco1` returned an IC50 in assay [2] of 43 nM.
Turning to `COc1cc2nc(-c3ccccc3)c(C)c(O)c2cc1-c1cnco1`, the midpoint of inhibition in assay [2], the IC50, lay at 65 nM.
For the compound `COc1cc2nc(-c3cccc(C(=O)O)c3)cc(O)c2cc1-c1cnco1`, 160 nM corresponded to half-maximal inhibition in assay [2] (IC50).
For the compound `COc1cc2nc(-c3ccc(O)cc3)cc(O)c2cc1-c1cnco1`, the IC50 in assay [2] turned out to be 43 nM.
`COc1cc2nc(-c3cccs3)cc(O)c2cc1-c1cnco1` yielded an IC50 in assay [2] of 63 nM.
`CNc1cc(O)c2cc(-c3cnco3)c(OC)cc2n1` registered an IC50 in assay [2] of 220 nM.
In turn, `COc1cc2nc(C(C)(C)C)cc(O)c2cc1-c1cnco1` came in with an IC50 in assay [2] above 10000 nM.
For the compound `COc1ccc(-c2cc(O)c3cc(-c4cnco4)c(OC)cc3n2)cc1`, the IC50 in assay [1] is 90 nM; in the assay with CCRF-CEM it was 370 nM; in assay [2], below 5 nM. The Ratio in assay [3] was above 18.
`COc1cc2nc(Cc3ccccc3)cc(O)c2cc1-c1cnco1` returned an IC50 in assay [2] of 180 nM.
As for `COc1cc2nc(-c3ccc(C)cc3)cc(O)c2cc1-c1cnco1`, the results for the IC50 (in assay [1]; in the assay with CCRF-CEM; in assay [2]) were 46 nM, 560 nM and below 5 nM, respectively. In addition, the Ratio in assay [3] is above 9.
`COc1cc2nc(-c3cscn3)cc(O)c2cc1-c1cnco1` yielded an IC50 in assay [2] of 34 nM.
With `COc1cc2nc(N(C)C)cc(O)c2cc1-c1cnco1`, inhibition in assay [2] was half-maximal at 200 nM (IC50).
